Assay results reported in ChEMBL document CHEMBL2417357, “Synthesis and antiprotozoal activities of benzyl phenyl ether diamidine derivatives” (Eur J Med Chem, 2013).
The source made the active and inactive calls. No cut-off for these calls is given here.

Columns and labels:
Plasmodium falciparum = assay: Antiplasmodial activity against chloroquine-resistant Plasmodium falciparum K1; assay type: functional, organism-based
In short: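 Chloroquine-resistant K1 strain tested in vitro. IC50 is the average of duplicate determinations.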

[1] = Selectivity index, ratio of IC50 for rat L6 cells to IC50 for chloroquine-resistant Plasmodium falciparum K1; assay type: toxicity, cell-based; conditions: read-out: Ratio IC50
In short: (§1)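 SI = IC50 in rat L6 myoblasts / IC50 against the parasite (T. b. rhodesiense STIB900 or P. falciparum K1). Each IC50 is the average of duplicate determinations.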

[2] = Selectivity index, ratio of IC50 for rat L6 cells to IC50 for amastigotes of Leishmania donovani; assay type: toxicity, cell-based; conditions: read-out: Ratio IC50
In short: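 SI = IC50 in rat L6 myoblasts / IC50 against L. donovani MHOM/SD/62/IS-CL2D axenic amastigotes. The amastigote IC50 is the average of at least two determinations; the L6 IC50 is the average of duplicates.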

[3] = test system: Trypanosoma brucei rhodesiense; assay: Antitrypanosomal activity against Trypanosoma brucei rhodesiense STIB900 after 72 hrs by Alamar blue assay; assay type: functional, organism-based; conditions: STIB900, 72 h
Leishmania donovani = assay: Antileishmanial activity against amastigotes of Leishmania donovani MHOM/SD/62/IS-CL2D; assay type: functional, organism-based
In short: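 Axenic amastigotes of L. donovani MHOM/SD/62/IS-CL2D; IC50 taken as the average of at least two determinations.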

[4] = test system: Trypanosoma brucei rhodesiense; assay: Antitrypanosomal activity against Trypanosoma brucei rhodesiense STIB900 infected in NMRI mouse assessed as mean survival days at 5 mg/kg, ip administered for 4 days; assay type: functional; conditions: route intraperitoneal
In short: (§2)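 Female NMRI mice, acute infection model with T. b. rhodesiense STIB900. Compound given as a single daily dose for four days, intraperitoneally or orally. Cure means survival to 60 days post-infection without parasitaemia relapse. Mean survival recorded in days.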

[5] = Selectivity index, ratio of IC50 for rat L6 cells to IC50 for Trypanosoma brucei rhodesiense STIB900; assay type: toxicity, cell-based; conditions: read-out: Ratio IC50; in short: as §1
[6] = test system: Trypanosoma brucei rhodesiense; assay: Antitrypanosomal activity against Trypanosoma brucei rhodesiense STIB900 infected in NMRI mouse assessed as cured animal at 5 mg/kg, ip administered for 4 days; assay type: functional, organism-based; parameters: dose 5 mg/kg
In short: (§3)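 Acute model in female NMRI mice infected with T. b. rhodesiense STIB900. Single daily doses given for four days, intraperitoneally or orally. Mice surviving 60 days post-infection without parasitaemia relapse counted as cured; result reported as cured/infected out of 4 mice per group, with mean survival in days.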

L6 = assay: Cytotoxicity against rat L6 cells after 72 hrs by Alamar blue assay; assay type: cell-based; conditions: L6, 72 h
In short: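 Rat L6 myoblast cells; cytotoxic IC50 taken as the average of duplicate determinations.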

[7] = test system: Trypanosoma brucei rhodesiense; assay: Antitrypanosomal activity against Trypanosoma brucei rhodesiense STIB900 infected in NMRI mouse assessed as mean survival days at 100 mg/kg, po administered for 4 days; assay type: functional; in short: as §2
[8] = test system: Trypanosoma brucei rhodesiense; assay: Antitrypanosomal activity against Trypanosoma brucei rhodesiense STIB900 infected in NMRI mouse assessed as mean survival days at 25 mg/kg, po administered for 4 days; assay type: functional; in short: as §2
[9] = test system: Trypanosoma brucei rhodesiense; assay: Antitrypanosomal activity against Trypanosoma brucei rhodesiense STIB900 infected in NMRI mouse assessed as cured animal at 100 mg/kg, po administered for 4 days; assay type: functional, organism-based; parameters: dose 100 mg/kg; in short: as §3
[10] = test system: Trypanosoma brucei rhodesiense; assay: Antitrypanosomal activity against Trypanosoma brucei rhodesiense STIB900 infected in NMRI mouse assessed as cured animal at 25 mg/kg, po administered for 4 days; assay type: functional, organism-based; parameters: dose 25 mg/kg; in short: as §3
[11] = test system: Trypanosoma brucei rhodesiense; assay: Antitrypanosomal activity against Trypanosoma brucei rhodesiense STIB900 infected in NMRI mouse assessed as cured animal at 20 mg/kg, ip administered for 4 days; assay type: functional, organism-based; parameters: dose 20 mg/kg; in short: as §3
[12] = test system: Trypanosoma brucei rhodesiense; assay: Antitrypanosomal activity against Trypanosoma brucei rhodesiense STIB900 infected in NMRI mouse assessed as mean survival days at 20 mg/kg, ip administered for 4 days; assay type: functional; conditions: route intraperitoneal; in short: as §2
[13] = test system: Trypanosoma brucei rhodesiense; assay: Antitrypanosomal activity against Trypanosoma brucei rhodesiense STIB900 infected in NMRI mouse assessed as mean survival days at 2 mg/kg, ip administered for 4 days; assay type: functional; conditions: route intraperitoneal; in short: as §2
[14] = test system: Trypanosoma brucei rhodesiense; assay: Antitrypanosomal activity against Trypanosoma brucei rhodesiense STIB900 infected in NMRI mouse assessed as cured animal at 2 mg/kg, ip administered for 4 days; assay type: functional, organism-based; parameters: dose 2 mg/kg; in short: as §2

Compound | IC50 (Plasmodium falciparum) | selectivity ratio [1] | selectivity ratio [2] | IC50 [3] | IC50 (Leishmania donovani) | MSD [4] | selectivity ratio [5] | Activity [6] | IC50 (L6) | MSD [7] | MSD [8] | Activity [9] | Activity [10] | Activity [11] | MSD [12] | MSD [13] | Activity [14]
COc1cc(C(=N)N)ccc1OCc1cccc(C(=N)N)c1 | 0.031 µM | 2760 | 3 | 0.019 µM | 28.6 µM | 22 days | 4400 | inactive | 85.4 µM | – | – | – | – | – | – | – | –
N=C(N)c1cccc(COc2c(I)cc(C(=N)N)cc2I)c1 | 0.0664 µM | 291 | 14 | 0.003 µM | 1.39 µM | 21.25 days | 5680 | inactive | 19.3 µM | – | – | – | – | – | – | – | –
Cl.Cl.N/C(=N\O)c1ccc(COc2ccc(/C(N)=N/O)cc2)cc1 | 9.49 µM | < 1 | < 1 | > 238 µM | > 100 µM | – | < 1 | – | 8.28 µM | >46.25 days | >31.7 days | – | – | – | – | – | –
N=C(N)c1ccc(COc2ccc(C(=N)N)cc2Br)cc1 | 0.004 µM | 1250 | 2 | 0.016 µM | 2.02 µM | 29 days | 322 | inactive | 4.99 µM | – | – | – | – | – | – | – | –
N=C(N)c1ccc(COc2c(I)cc(C(=N)N)cc2I)cc1 | 0.019 µM | 746 | 9 | 0.012 µM | 1.6 µM | 24.5 days | 1170 | inactive | 13.8 µM | – | – | – | – | – | – | – | –
N=C(N)c1ccc(COc2cccc(C(=N)N)c2)cc1 | 0.195 µM | 99 | < 1 | 0.028 µM | 42.1 µM | 19 days | 694 | inactive | 19.3 µM | – | – | – | – | – | – | – | –
Cl.Cl.N/C(=N\O)c1cccc(COc2c(Br)cc(/C(N)=N/O)cc2Br)c1 | 7.56 µM | 4 | < 1 | 6.89 µM | 61.1 µM | – | 4 | – | 26.8 µM | >60 days | 20.75 days | Active | inactive | – | – | – | –
COc1cc(C(=N)N)cc(Br)c1OCc1cccc(C(=N)N)c1.Cl.Cl | 0.0289 µM | 747 | < 2 | 0.005 µM | 11.4 µM | >45.75 days | 4070 | inactive | 21.6 µM | – | – | – | – | – | – | – | –
N=C(N)c1cccc(COc2cccc(C(=N)N)c2)c1 | 0.121 µM | 198 | – | 0.097 µM | – | – | 248 | – | 24 µM | – | – | – | – | inactive | 19.8 days | – | –
N=C(N)c1ccc(OCc2cccc(C(=N)N)c2)cc1 | 0.035 µM | 168 | – | 0.024 µM | – | – | 250 | – | 5.93 µM | – | – | – | – | inactive | 25.25 days | – | –
N=C(N)c1cccc(COc2c(Br)cc(C(=N)N)cc2Br)c1 | 0.12 µM | 39 | 1 | 0.004 µM | 3.37 µM | >35.25 days | 1270 | inactive | 4.7 µM | – | – | – | – | – | – | – | –
COc1cc(C(=N)N)cc(I)c1OCc1cccc(C(=N)N)c1.Cl | 0.0245 µM | 760 | 3 | 0.003 µM | 6.01 µM | 35.75 days | 6210 | inactive | 18.6 µM | – | – | – | – | – | – | – | –
Nc1nc(N)nc(Nc2ccc([As]3SCC(CO)S3)cc2)n1 (stereo not drawn) [MELARSOPROL] | – | – | – | – | – | – | 1220 | – | – | – | – | – | – | – | – | >60 days | Active
N=C(N)c1ccc(COc2c(Cl)cc(C(=N)N)cc2Cl)cc1 | 0.014 µM | 2020 | 4 | 0.024 µM | 6.4 µM | 30.25 days | 1170 | inactive | 28.5 µM | – | – | – | – | – | – | – | –
N=C(N)c1cccc(COc2c(Cl)cc(C(=N)N)cc2Cl)c1 | 0.185 µM | 3 | < 1 | 0.01 µM | 6.51 µM | 27.5 days | 57 | inactive | 0.57 µM | – | – | – | – | – | – | – | –
N=C(N)c1ccc(COc2ccc(C(=N)N)cc2)cc1 | 0.078 µM | 89 | < 14 | 0.091 µM | 8.77 µM | 22.5 days | 77 | inactive | 6.96 µM | – | – | – | – | – | – | – | –
COc1cc(C(=N)N)cc(OC)c1OCc1cccc(C(=N)N)c1.Cl.Cl | 0.231 µM | 416 | < 1 | 0.183 µM | > 100 µM | 16.25 days | 524 | inactive | 96 µM | – | – | – | – | – | – | – | –
N=C(N)c1cccc(COc2ccc(C(=N)N)cc2Cl)c1 | 0.051 µM | 275 | 5 | 0.007 µM | 2.91 µM | 24.5 days | 1900 | inactive | 13.9 µM | – | – | – | – | – | – | – | –
Cl.Cl.N=C(N)c1cccc(COc2ccc(C(=N)N)cc2[N+](=O)[O-])c1 | 0.018 µM | 592 | < 1 | 0.034 µM | 11.3 µM | 23.25 days | 324 | inactive | 10.8 µM | – | – | – | – | – | – | – | –
